Common to all, as to type: functional
Assay [1] concerns Escherichia coli. Put plainly: Antibacterial activity Escherichia coli NCIM 2109 after 24 hrs by NCCLS method. In a few lines:
(§1)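 Broth microdilution MIC per NCCLS. Compounds dissolved in DMSO, serially diluted in growth medium, incubated at 37 °C. Read at 24 h for bacteria and 24–72 h for fungi. MIC90 taken as the first well with about 90% growth reduction relative to the drug-free well.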

Assay [2] deals with Pseudomonas aeruginosa. Kind of assay: Antibacterial activity Pseudomonas aeruginosa NCIM 2036 after 24 hrs by NCCLS method. In a few lines: as §1
Assay [3] deals with Candida albicans. Kind of assay: Antifungal activity Candida albicans NCIM 3471 after 24 to 72 hrs by NCCLS method. Put shortly: as §1
Assay [4] deals with Escherichia coli. Put plainly: Antibacterial activity Escherichia coli NCIM 2109 at 100 ug/disc by agar-well diffusion assay. Particulars: read-out: DIZ. In a few lines: (§2)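 Agar-well diffusion screen against standard strains. Zone of inhibition is the read-out. Chloramphenicol, nystatin and ravuconazole were run as positive controls.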
The subject of assay [5] is Bacillus subtilis. Put plainly: Antibacterial activity Bacillus subtilis NCIM 2250 at 100 ug/disc by agar-well diffusion assay. Put shortly: as §2
Background: In agar diffusion tests the substance spreads into inoculated agar from a disc or well.

Assay [6] has as its system Aspergillus niger. Kind of assay: Antifungal activity Aspergillus niger NCIM 545 after 24 to 72 hrs by NCCLS method. In a few lines:
as §1

Assay [7] has as its system Aspergillus niger. Kind of assay: Antifungal activity Aspergillus niger NCIM 545 at 100 ug/disc by agar-well diffusion assay. In a few lines:
as §2

For assay [8], the system named is Staphylococcus aureus. Put plainly: Antibacterial activity Staphylococcus aureus NCIM 2079 at 100 ug/disc by agar-well diffusion assay. In a few lines: as §2
Assay [9] deals with Candida albicans. Put plainly: Antifungal activity Candida albicans NCIM 3471 at 100 ug/disc by agar-well diffusion assay. In a few lines: as §2
Assay [10] has as its system Bacillus subtilis. Kind of assay: Antibacterial activity Bacillus subtilis NCIM 2250 after 24 hrs by NCCLS method. In a few lines: as §1
Assay [11] has as its system Pseudomonas aeruginosa. Kind of assay: Antibacterial activity Pseudomonas aeruginosa NCIM 2036 at 100 ug/disc by agar-well diffusion assay. Put shortly: as §2
The test system of assay [12] is Staphylococcus aureus. Put plainly: Antibacterial activity Staphylococcus aureus NCIM 2079 after 24 hrs by NCCLS method. In a few lines: as §1

A word on the MIC: it is the lowest concentration that inhibits growth of the organism.

The source made the active and inactive calls. No cut-off for these calls is given here.

Turning to `O=[N+]([O-])c1ccc(-c2csc(N/N=C(/Cn3cncn3)c3cc(C(F)(F)F)cc(C(F)(F)F)c3)n2)cc1`, the MIC entry in assay [1], in [2], in [3], in [6], in assay [10] and in assay [12] was “inactive” each time. The zone of inhibition at 100 µg/disc in assay [4] worked out at 11.1 mm. Also, the “diameter of the inhibition zone (DIZ)” value in [5], in [7], in assay [8], in [9] and in [11] was “inactive” each time.
Regarding `FC(F)(F)c1cc(-c2csc(N/N=C(/Cn3cncn3)c3ccc(Br)cc3)n2)cc(C(F)(F)F)c1`, the MIC in assay [1] (NCIM 2109, 24 h) is over 64 µg/mL; in [3], over 64 µg/mL; in assay [6] it was over 64 µg/mL. Also, the MIC result in assay [2], in assay [10] and in [12] was “inactive” in each case. Further, the zone of inhibition at 100 µg/disc in assay [4] is 11.4 mm; in assay [7] (read-out: DIZ), 10.9 mm; in assay [9] (read-out: DIZ), 13.9 mm. Besides, the “diameter of the inhibition zone (DIZ)” value in assay [5], in assay [8] and in assay [11] was “inactive” throughout.

Values taken from ChEMBL document CHEMBL2040750, “Hybrids of ravuconazole: synthesis and biological evaluation” (2012).
